# ChEMBL document CHEMBL3745639, “Structure-activity relationships for lipoprotein lipase agonists that lower plasma triglycerides in vivo” (Eur J Med Chem, 2015)
# The source made the active and inactive calls. Unless noted, no cut-off for these calls is given here.
# Key:
# [1] = biological target: T1, Lipoprotein lipase (Bos taurus) (UniProt P11151); test: Induction of bovine LPL stabilization using intralipid as substrate at 25 uM preincubated for 10 mins with human recombinant ANGPTL4 followed by substrate addition measured after 45 mins relative to control
# T1 sequence (whole entry): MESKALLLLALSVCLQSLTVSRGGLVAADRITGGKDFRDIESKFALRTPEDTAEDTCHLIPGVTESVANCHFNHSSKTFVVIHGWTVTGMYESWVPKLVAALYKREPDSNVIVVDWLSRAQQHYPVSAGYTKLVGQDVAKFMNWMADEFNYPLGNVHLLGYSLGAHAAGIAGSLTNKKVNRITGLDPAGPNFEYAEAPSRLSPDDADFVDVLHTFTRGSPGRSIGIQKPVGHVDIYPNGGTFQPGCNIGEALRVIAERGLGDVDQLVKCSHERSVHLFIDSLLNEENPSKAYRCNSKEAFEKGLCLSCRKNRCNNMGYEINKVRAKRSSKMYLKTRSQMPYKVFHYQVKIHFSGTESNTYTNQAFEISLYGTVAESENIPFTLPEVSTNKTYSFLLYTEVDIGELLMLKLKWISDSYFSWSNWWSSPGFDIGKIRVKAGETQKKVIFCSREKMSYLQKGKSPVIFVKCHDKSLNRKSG
# Procedure, shortened: (§1)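 Compound in DMSO in buffer (50 mM potassium phosphate pH 7.4, 0.15 M NaCl, 0.01% Triton X-100), with human ANGPTL4 N-terminal fragment (aa 26-184, 75 nM final) and bovine LPL (15 nM final). Preincubated 10 min at 25 °C with shaking. Stopped after 45 min with 2.5% Triton X-100, and NEFA measured enzymatically. Activity normalised between DMSO+LPL+ANGPTL4 (0%) and DMSO+LPL (100%).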
# [2] = biological target: T1, Lipoprotein lipase (Bos taurus); test: Induction of bovine LPL stabilization using intralipid as substrate at 12.5 uM preincubated for 10 mins with human recombinant ANGPTL4 followed by substrate addition measured after 45 mins relative to control; procedure, shortened: as §1
# [3] = biological target: T1, Lipoprotein lipase (Bos taurus); test: Induction of bovine LPL stabilization using intralipid as substrate at 3.12 uM preincubated for 10 mins with human recombinant ANGPTL4 followed by substrate addition measured after 45 mins relative to control; procedure, shortened: as §1
# [4] = biological target: T1, Lipoprotein lipase (Bos taurus); test: Induction of bovine LPL stabilization using intralipid as substrate at 6.25 uM preincubated for 10 mins with human recombinant ANGPTL4 followed by substrate addition measured after 45 mins relative to control; procedure, shortened: as §1
Activity [1],Activity [2],Activity [3],Activity [4],Compound
49.5%,inactive,inactive,inactive,CCN(CC)c1ccc(N2C(=O)c3ccc(C(=O)O)cc3C2=O)cc1C(=O)Nc1ccc(C)cc1
39.7%,6.2%,inactive,inactive,CCCNc1ccc(N2C(=O)c3ccc(C(=O)O)cc3C2=O)cc1C(=O)Nc1ccc(C)cc1
inactive,inactive,inactive,inactive,Cc1ccc(NC(=O)c2cc(N3C(=O)c4ccc(C(=O)O)cc4C3=O)ccc2N2CCOCC2)cc1
inactive,inactive,inactive,inactive,Cc1ccc(NC(=O)c2cc(N3C(=O)c4ccc(C(=O)O)cc4C3=O)ccc2Br)cc1
inactive,inactive,inactive,inactive,COCCOCCOc1ccc(N2C(=O)c3ccc(C(=O)O)cc3C2=O)cc1C(=O)Nc1ccc(C)cc1
94.4%,80.1%,inactive,57.2%,Cc1ccc(NC(=O)c2cc(N3C(=O)c4ccc(C(=O)O)cc4C3=O)ccc2Nc2ccccc2)cc1
3.5%,inactive,inactive,inactive,Cc1ccc(NC(=O)c2cc(N3C(=O)c4ccc(C(N)=O)cc4C3=O)ccc2N2CCCCC2)cc1
19.2%,10%,13.6%,5.9%,CCCCCCCCCCNc1ccc(N2C(=O)c3ccc(C(=O)O)cc3C2=O)cc1C(=O)Nc1ccc(C)cc1
inactive,inactive,inactive,inactive,COC(=O)c1ccc2c(c1)C(=O)N(c1ccc(N3CCCCC3)c(C(=O)Nc3ccc(C)cc3)c1)C2=O
inactive,inactive,inactive,inactive,COc1ccc(N2C(=O)c3ccc(C(=O)O)cc3C2=O)cc1C(=O)Nc1ccc(C)cc1
67.2%,47.1%,inactive,60.6%,CCCCCCNc1ccc(N2C(=O)c3ccc(C(=O)O)cc3C2=O)cc1C(=O)Nc1ccc(C)cc1
inactive,inactive,inactive,inactive,Cc1ccc(NC(=O)c2cc(N3C(=O)c4ccc(C(=O)O)cc4C3=O)ccc2N2CCN(C)CC2)cc1
96.7%,inactive,inactive,inactive,Cc1ccc(NC(=O)c2ccc(N3CCCCC3)cc2N2C(=O)c3ccc(C(=O)O)cc3C2=O)cc1
14.1%,inactive,inactive,inactive,Cc1ccc(NC(=O)c2ccc(N3C(=O)c4ccc(C(=O)O)cc4C3=O)cc2N2CCCCC2)cc1
36.3%,55.1%,inactive,inactive,Cc1ccc(NC(=O)c2cc(N3CCCCC3)ccc2N2C(=O)c3ccc(C(=O)O)cc3C2=O)cc1

# The remaining lines, values behind:
Compound,Activity [1],Activity [2],Activity [3],Activity [4]
O=C(O)c1ccc2c(c1)C(=O)N(c1ccc(NCc3cccnc3)c(C(=O)NCc3cccnc3)c1)C2=O,inactive,inactive,inactive,inactive
CCc1ccc(NC(=O)c2cc(N3C(=O)c4ccc(C(=O)O)cc4C3=O)ccc2N2CCCCC2)cc1,47%,36.5%,inactive,32.4%
O=C(O)c1ccc2c(c1)C(=O)N(c1ccc(Nc3ccccc3)c(C(=O)Nc3ccccc3-c3ccccc3)c1)C2=O,73.8%,61.5%,inactive,45%
CCc1cccc(NC(=O)c2cc(N3C(=O)c4ccc(C(=O)O)cc4C3=O)ccc2N2CCCCC2)c1,71%,63.4%,inactive,9.2%
Cc1ccc(NC(=O)c2cc(N3C(=O)c4ccccc4C3=O)ccc2N2CCCCC2)cc1,inactive,inactive,inactive,inactive
Cc1ccc(NC(=O)c2cc(N3C(=O)c4ccc(Br)cc4C3=O)ccc2N2CCCCC2)cc1,inactive,inactive,inactive,inactive
Cc1ccc(NC(=O)c2cc(N3CCCCC3)cc(N3C(=O)c4ccc(C(=O)O)cc4C3=O)c2)cc1,32.6%,inactive,inactive,inactive
O=C(O)c1ccc2c(c1)C(=O)N(c1ccc(N3CCCCC3)c(C(=O)NCc3cccnc3)c1)C2=O,inactive,inactive,inactive,inactive
Cc1ccc(NC(=O)c2cc(N3C(=O)c4cccc(C(=O)O)c4C3=O)ccc2N2CCCCC2)cc1,inactive,inactive,inactive,inactive
O=C(O)c1ccc2c(c1)C(=O)N(c1ccc(N3CCCCC3)c(C(=O)Nc3ccccc3-c3ccccc3)c1)C2=O,68.5%,63.3%,inactive,60.1%
Cc1ccc(NC(=O)c2ccc(N3CCCCC3)c(N3C(=O)c4ccc(C(=O)O)cc4C3=O)c2)cc1,79%,81.3%,inactive,inactive
Cc1ccc(NC(=O)c2cccc(N3C(=O)c4ccc(C(=O)O)cc4C3=O)c2N2CCCCC2)cc1,13.5%,inactive,inactive,inactive
Cc1ccc(NC(=O)c2cc(N3C(=O)c4ccc(C(=O)O)cc4C3=O)ccc2N2CCCCC2)cc1Cl,69.8%,73%,inactive,66.8%
Cc1ccc(NC(=O)c2cc(N3C(=O)c4ccc(C(=O)O)cc4C3=O)ccc2N2CCCCC2)cc1F,72.1%,53.3%,inactive,inactive
O=C(O)c1ccc2c(c1)C(=O)N(c1ccc(N3CCCCC3)c(C(=O)Nc3ccccc3)c1)C2=O,57%,inactive,inactive,inactive
Cc1ccc(NC(=O)c2cc(N3C(=O)c4ccc(C#N)cc4C3=O)ccc2N2CCCCC2)cc1,inactive,inactive,inactive,inactive
CC(C)c1ccc(NC(=O)c2cc(N3C(=O)c4ccc(C(=O)O)cc4C3=O)ccc2N2CCCCC2)cc1,53.1%,71%,inactive,55.6%
Cc1ccc(NC(=O)c2cc(Nc3ccccc3)cc(N3C(=O)c4ccc(C(=O)O)cc4C3=O)c2)cc1,89.4%,73.1%,inactive,4.2%
O=C(O)c1ccc2c(c1)C(=O)N(c1ccc(Cl)c(C(=O)NCc3cccnc3)c1)C2=O,inactive,inactive,inactive,inactive
COc1ccc(NC(=O)c2cc(N3C(=O)c4ccc(C(=O)O)cc4C3=O)ccc2N2CCCCC2)cc1,43.8%,inactive,inactive,inactive
CCCCCCNC(=O)c1cc(N2C(=O)c3ccc(C(=O)O)cc3C2=O)ccc1NCCCCCC,67.8%,31.8%,4%,19.3%
O=C(O)c1ccc2c(c1)C(=O)N(c1ccc(N3CCCCC3)c(C(=O)NCc3ccccc3)c1)C2=O,inactive,inactive,inactive,inactive
Cc1ccc(NC(=O)c2cc(-n3cc4ccccc4n3)ccc2N2CCCCC2)cc1,inactive,inactive,inactive,inactive
Cc1ccc(NC(=O)c2cccc(N3CCCCC3)c2N2C(=O)c3ccc(C(=O)O)cc3C2=O)cc1,7.3%,inactive,inactive,inactive
O=C(O)c1ccc2c(c1)C(=O)N(c1ccccc1)C2=O,inactive,inactive,inactive,inactive
O=C1c2ccccc2C(=O)N1c1ccccc1,inactive,inactive,inactive,inactive
